# Results from ChEMBL document CHEMBL2016469, “Synthesis and evaluation of 1-(substituted)-3-prop-2-ynylureas as antiangiogenic agents” (Bioorg Med Chem Lett, 2012).
# The source made the active and inactive calls. The rule behind the calls is not given here.
# Columns and labels:
# HeLa [1] = assay: Cytotoxicity against human HeLa cells after 48 hrs by MTT assay; assay type: functional, cell-based
# MCF7 [2] = assay: Cytotoxicity against human MCF7 cells after 48 hrs by MTT assay; assay type: functional, cell-based; conditions: MCF7, 48 h
# HUVEC [3] = assay: Cytotoxicity against HUVEC after 48 hrs by MTT assay; assay type: cell-based; conditions: Homo sapiens
# Summary of the method: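 MTT assay. HeLa and MCF-7 were tested at 1 and 100 μM. HUVEC cytotoxicity was measured the same way as for HeLa and MCF-7, to define non-cytotoxic doses for the tube-formation work. IC50 values taken as means of three independent experiments.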
# [4] = Cytotoxicity against human EAhy926 cells after 48 hrs by MTT assay; assay type: functional, cell-based; conditions: EA.hy 926, 48 h
# HUVEC [5] = assay: Ratio of IC50 for cytotoxicity in HUVEC to EC50 for antiangiogenic activity in HUVEC; assay type: functional, Homo sapiens
# Summary of the method: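 Ratio of HUVEC cytotoxic IC50 (MTT) to antiangiogenic ED50 from the HUVEC tube-formation assay.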
# HUVEC [6] = assay: Antiangiogenic activity in HUVEC assessed as suppression of tube formation after 24 hrs by hematoxylin staining analysis; assay type: functional, cell-based; conditions: Homo sapiens
# HUVEC [7] = assay: Antiangiogenic activity in HUVEC assessed as suppression of tube formation at 6.25 uM after 24 hrs by hematoxylin staining analysis; assay type: functional; conditions: Homo sapiens
# [8] = target: Vascular endothelial growth factor receptor 2 (Homo sapiens) (UniProt P35968); assay: Inhibition of human recombinant VEGFR2 expressed in insect cells using Ulight-CAGAGAIETDKEYYTVKD as substrate at 1 uM after 60 mins by fluorescence assay
# Chain of Vascular endothelial growth factor receptor 2 (Homo sapiens) (P35968 whole entry): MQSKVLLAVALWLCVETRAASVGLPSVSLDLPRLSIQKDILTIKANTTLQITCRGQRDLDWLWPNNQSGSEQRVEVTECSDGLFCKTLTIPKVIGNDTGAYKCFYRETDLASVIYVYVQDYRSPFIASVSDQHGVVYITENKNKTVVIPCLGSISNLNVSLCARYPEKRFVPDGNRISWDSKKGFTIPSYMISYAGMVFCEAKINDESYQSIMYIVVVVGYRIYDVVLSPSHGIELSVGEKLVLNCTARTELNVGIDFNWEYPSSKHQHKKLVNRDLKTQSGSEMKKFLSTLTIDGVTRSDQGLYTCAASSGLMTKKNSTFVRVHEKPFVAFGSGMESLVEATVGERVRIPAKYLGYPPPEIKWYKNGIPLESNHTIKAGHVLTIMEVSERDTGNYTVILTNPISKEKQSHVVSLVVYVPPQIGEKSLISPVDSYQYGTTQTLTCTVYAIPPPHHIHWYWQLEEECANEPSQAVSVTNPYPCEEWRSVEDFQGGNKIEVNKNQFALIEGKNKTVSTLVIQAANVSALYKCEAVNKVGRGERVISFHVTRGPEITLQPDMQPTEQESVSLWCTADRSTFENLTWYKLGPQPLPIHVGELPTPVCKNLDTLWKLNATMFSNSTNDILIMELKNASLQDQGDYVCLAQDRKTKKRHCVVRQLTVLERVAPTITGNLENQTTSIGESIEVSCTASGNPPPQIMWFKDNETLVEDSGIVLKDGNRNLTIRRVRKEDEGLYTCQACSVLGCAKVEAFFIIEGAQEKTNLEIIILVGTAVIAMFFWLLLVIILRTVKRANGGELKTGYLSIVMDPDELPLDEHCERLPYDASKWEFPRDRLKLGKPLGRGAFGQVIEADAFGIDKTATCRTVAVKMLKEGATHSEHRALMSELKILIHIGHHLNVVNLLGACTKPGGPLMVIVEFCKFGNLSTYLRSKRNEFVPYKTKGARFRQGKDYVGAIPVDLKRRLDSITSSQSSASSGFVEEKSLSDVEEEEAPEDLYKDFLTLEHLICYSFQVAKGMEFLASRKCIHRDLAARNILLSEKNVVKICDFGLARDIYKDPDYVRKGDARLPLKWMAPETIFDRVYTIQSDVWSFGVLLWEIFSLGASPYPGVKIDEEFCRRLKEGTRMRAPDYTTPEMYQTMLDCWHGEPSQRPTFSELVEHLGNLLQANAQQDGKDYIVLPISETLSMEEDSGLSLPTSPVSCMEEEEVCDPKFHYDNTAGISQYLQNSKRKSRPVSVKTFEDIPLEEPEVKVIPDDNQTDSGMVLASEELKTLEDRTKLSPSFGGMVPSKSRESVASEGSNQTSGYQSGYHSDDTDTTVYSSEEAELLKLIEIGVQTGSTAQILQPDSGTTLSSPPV
# Summary of the method: (§1)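 In vitro kinase assay against FGFR1, PDGFRβ or VEGFR2 with test compound at 1 μM. Read-out is the level of phosphorylation of a tyrosine kinase-specific ligand peptide substrate.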
# [9] = target: Fibroblast growth factor receptor 1 (Homo sapiens) (UniProt P11362); assay: Inhibition of human recombinant FGFR1 expressed in insect cells using Ulight-CAGAGAIETDKEYYTVKD as substrate at 1 uM after 60 mins by fluorescence assay; summary of the method: as §1
# Chain of Fibroblast growth factor receptor 1 (Homo sapiens) (P11362 22-822 limits assumed): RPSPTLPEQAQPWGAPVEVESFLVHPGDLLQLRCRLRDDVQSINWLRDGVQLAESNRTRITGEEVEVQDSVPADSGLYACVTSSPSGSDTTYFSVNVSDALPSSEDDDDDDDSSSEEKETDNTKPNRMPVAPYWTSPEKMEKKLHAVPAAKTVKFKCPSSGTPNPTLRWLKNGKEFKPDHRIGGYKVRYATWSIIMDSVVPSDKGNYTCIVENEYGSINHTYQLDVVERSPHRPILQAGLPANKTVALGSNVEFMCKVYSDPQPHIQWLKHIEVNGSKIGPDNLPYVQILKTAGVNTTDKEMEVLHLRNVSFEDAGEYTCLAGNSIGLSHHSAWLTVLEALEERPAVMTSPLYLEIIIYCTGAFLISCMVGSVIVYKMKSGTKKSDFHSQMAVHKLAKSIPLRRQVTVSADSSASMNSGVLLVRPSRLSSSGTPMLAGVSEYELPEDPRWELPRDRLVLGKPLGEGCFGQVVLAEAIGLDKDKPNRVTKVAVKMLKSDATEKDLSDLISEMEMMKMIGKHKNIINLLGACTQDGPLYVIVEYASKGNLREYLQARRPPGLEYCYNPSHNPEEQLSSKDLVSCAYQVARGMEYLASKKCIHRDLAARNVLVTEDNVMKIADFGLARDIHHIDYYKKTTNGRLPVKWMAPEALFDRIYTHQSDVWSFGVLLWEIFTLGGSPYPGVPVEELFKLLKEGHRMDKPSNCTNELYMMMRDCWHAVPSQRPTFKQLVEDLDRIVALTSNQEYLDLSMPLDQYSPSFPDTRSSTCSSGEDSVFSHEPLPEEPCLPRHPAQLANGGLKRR
# A-431 = assay: Cytotoxicity against human A431 cells over expressing EGFR after 48 hrs by MTT assay; assay type: functional, cell-based; conditions: A-431, 48 h
# K562 = assay: Cytotoxicity against human K562 cells; assay type: functional, cell-based
# HeLa [10] = assay: Cytotoxicity against human HeLa cells at 100 uM after 48 hrs by MTT assay; assay type: functional; conditions: read-out: GI
# Summary of the method: (§2)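 MTT cytotoxicity screen against HeLa or MCF-7 cells at a single test concentration of 100 μM (screen also included 1 μM).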
# MCF7 [11] = assay: Cytotoxicity against human MCF7 cells at 100 uM after 48 hrs by MTT assay; assay type: functional; conditions: MCF7, 48 h, read-out: GI; summary of the method: as §2
# HUVEC [12] = assay: Antiangiogenic activity in HUVEC assessed as suppression of tube formation at 25 nM after 24 hrs by hematoxylin staining analysis; assay type: functional; conditions: Homo sapiens
# [13] = target: Platelet-derived growth factor receptor beta (Homo sapiens) (UniProt P09619); assay: Inhibition of human recombinant PDGFR-beta expressed in insect cells using Ulight-Poly GAT[EAY(1:1:1)]n as substrate at 1 uM after 60 mins by fluorescence assay; summary of the method: as §1
# Chain of Platelet-derived growth factor receptor beta (Homo sapiens) (P09619 whole entry): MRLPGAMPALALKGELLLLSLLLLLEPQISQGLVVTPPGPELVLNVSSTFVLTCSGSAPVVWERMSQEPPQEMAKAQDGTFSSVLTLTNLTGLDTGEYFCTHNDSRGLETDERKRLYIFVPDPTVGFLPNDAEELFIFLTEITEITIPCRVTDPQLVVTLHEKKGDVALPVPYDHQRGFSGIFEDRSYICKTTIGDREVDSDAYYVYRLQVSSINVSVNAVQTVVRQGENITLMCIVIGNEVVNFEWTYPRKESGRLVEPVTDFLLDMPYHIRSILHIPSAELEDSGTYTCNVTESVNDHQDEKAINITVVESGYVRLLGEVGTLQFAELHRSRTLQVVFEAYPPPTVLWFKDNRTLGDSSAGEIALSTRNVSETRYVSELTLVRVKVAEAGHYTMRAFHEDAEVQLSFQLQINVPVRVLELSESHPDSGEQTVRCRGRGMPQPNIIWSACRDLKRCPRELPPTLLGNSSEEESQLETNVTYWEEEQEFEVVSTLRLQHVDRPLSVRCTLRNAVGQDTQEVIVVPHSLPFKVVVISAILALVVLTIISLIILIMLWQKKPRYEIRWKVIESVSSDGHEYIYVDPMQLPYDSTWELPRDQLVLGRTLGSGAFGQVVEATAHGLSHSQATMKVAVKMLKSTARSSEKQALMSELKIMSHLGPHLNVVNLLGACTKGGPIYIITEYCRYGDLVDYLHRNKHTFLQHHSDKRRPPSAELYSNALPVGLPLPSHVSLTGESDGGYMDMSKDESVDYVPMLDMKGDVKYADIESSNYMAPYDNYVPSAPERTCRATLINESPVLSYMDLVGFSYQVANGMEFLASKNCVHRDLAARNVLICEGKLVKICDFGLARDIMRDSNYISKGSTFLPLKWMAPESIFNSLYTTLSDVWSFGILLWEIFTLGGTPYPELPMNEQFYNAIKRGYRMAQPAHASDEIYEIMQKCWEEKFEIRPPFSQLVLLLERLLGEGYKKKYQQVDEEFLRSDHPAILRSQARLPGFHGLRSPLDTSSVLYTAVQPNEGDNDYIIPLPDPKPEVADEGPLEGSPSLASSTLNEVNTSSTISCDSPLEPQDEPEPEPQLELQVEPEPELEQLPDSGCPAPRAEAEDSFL
# HUVEC [14] = assay: Angiogenic activity in HUVEC assessed as induction of tube formation at 12.5 nM after 24 hrs by hematoxylin staining analysis; assay type: functional, cell-based; conditions: Homo sapiens
# HUVEC [15] = assay: Cytotoxicity against HUVEC at 12.5 nM after 48 hrs by MTT assay; assay type: cell-based; conditions: human, 0.0125 µM
# MDA-MB-231 = assay: Cytotoxicity against human MDA-MB-231 cells; assay type: functional, cell-based
# [16] = Homo sapiens, HeLa, 48 h, read-out: IC50
SMILES,IC50 (HeLa [1]; [16]) [µM],IC50 (MCF7 [2]) [µM],IC50 (HUVEC [3]) [µM],IC50 [4] [µM],IC50 (A-431) [µM],also measured
C#CCNC(=O)Nc1cccc(COc2ccc(C(=O)OC)cc2)c1,12.3,74.9,100,78.2,0.215,Ratio (HUVEC [5]): 6; EC50 (HUVEC [6]): 17.5 µM; inhibition at 6.25 µM (HUVEC [7]): 46.5%; inhibition [8]: inactive; inhibition [9]: inactive
COc1ccc(N(C(=O)N(C)C)c2nnc(-c3ccccc3)s2)cc1OC,–,–,–,–,–,IC50 (K562): 3 µM
C#CCNC(=O)Nc1cccc(CCl)c1,1.55,1.48,20,10.5,0.036,inhibition of growth at 100 µM (HeLa [10]): 86.9%; inhibition of growth at 100 µM (MCF7 [11]): 85.2%; Ratio (HUVEC [5]): 77; EC50 (HUVEC [6]): 0.26 µM; inhibition at 0.025 µM (HUVEC [12]): 21.2%; inhibition [8]: inactive; inhibition [9]: inactive; inhibition [13]: Active
C#CCNC(=O)Nc1cccc(CNCc2ccc(OC(F)(F)F)cc2)c1,339,283,–,–,–,–
C#CCNC(=O)Nc1cccc(CNCc2ccccc2)c1,–,343,50,192,0.318,IC50 (HeLa [1]; hela): Not Active; Activity (HUVEC [14]): Active; Activity (HUVEC [15]): Non-toxic
C#CCNC(=O)Nc1cccc(CNCc2ccc(C)cc2)c1,329,49.9,–,–,–,–
C#Cc1cccc(Nc2ncnc3cc(OCCOC)c(OCCOC)cc23)c1 [ERLOTINIB],–,–,–,–,0.055,–
COc1cccc2c1C(=O)c1c(O)c3c(c(O)c1C2=O)C[C@@](O)(C(=O)CO)C[C@@H]3O[C@H]1C[C@H](N)[C@H](O)[C@H](C)O1 [DOXORUBICIN],0.19,–,–,–,–,–
CNC(=O)c1cc(Oc2ccc(NC(=O)Nc3ccc(Cl)c(C(F)(F)F)c3)cc2)ccn1 [SORAFENIB],–,–,–,–,–,IC50 (MDA-MB-231): 2.5 µM
C#CCNC(=O)Nc1cccc(CNCc2ccc(OC)cc2)c1,392,195,–,–,–,–
